From ChEMBL document CHEMBL3751738, “Structure-based design and biological evaluation of novel 2-(indol-2-yl) thiazole derivatives as xanthine oxidase inhibitors” (Bioorg Med Chem Lett, 2016) come the findings set out here.

Series [1] is described as follows: Inhibition of butter milk xanthine oxidase (unknown origin) assessed as initial velocity of uric acid formation pre-incubated for 3 mins by spectrophotometry analysis. The gist of the method: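 Buttermilk xanthine oxidase diluted to 0.05 U/mL in 50 mM phosphate buffer. Compounds at several concentrations were added in phosphate buffer containing 10% DMSO and pre-incubated 3 min at room temperature. The reaction was started with xanthine solution (200 µM as added). Uric acid formation was read at 293 nm, with the linear rate over 5 min taken as initial velocity. % inhibition was calculated against the no-inhibitor rate, and IC50 derived.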

A short description of series [2]: Half life in rat liver microsomes. In kind it is ADME.
The test system of series [3] is Rattus norvegicus. The series can be described thus: Inhibition of oxonic acid-induced high uric acid level in Sprague-Dawley rat plasma at 10 mg/kg, po after 1 hr. It counts as functional. The gist of the method: (§1)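 Hyperuricemia was induced in male SD rats (about 200 g) with potassium oxonate 300 mg/kg i.p., suspended in 0.8% carboxymethylcellulose. One hour later compounds were dosed orally in PEG400:ethanol (2:1), and blood was taken 1 h post-dose for plasma uric acid. Inhibition was scaled with the normal group as 100% and the oxonate control as 0%. Statistics used ANOVA with Dunnett's post-test.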

A short description of series [4]: Plasma concentration in Sprague-Dawley rat at 10 mg/kg, po after 1 hr. It counts as ADME, organism-based. In a few lines: as §1
Series [5] can be described thus: Cmax in Sprague-Dawley rat at 10 mg/kg, po. It counts as ADME, organism-based. Set-up: dose 10 mg/kg, route oral. The conditions noted are these: in vivo. The gist of the method:
(§2)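 Single oral dose of 10 mg/kg given to SD rats. Plasma Cmax, Tmax, AUC0–last, AUC0–infinity and t1/2 were determined, n = 3.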

Series [6] is described as follows: AUC (0 to last) in Sprague-Dawley rat at 10 mg/kg, po. In kind it is ADME, organism-based. The arrangement: dose 10 mg/kg, route oral, time 0 - last. The conditions noted are these: in vivo. In a few lines: as §2
Series [7] is described as follows: AUC (0 to infinity) in Sprague-Dawley rat at 10 mg/kg, po. It counts as ADME, organism-based. The arrangement: dose 10 mg/kg, route oral, time infinity. The conditions noted are these: in vivo. The gist of the method:
as §2

Series [8] can be described thus: Tmax in Sprague-Dawley rat at 10 mg/kg, po. It counts as ADME, organism-based. The conditions noted are these: in vivo. In a few lines:
as §2

Series [9] is described as follows: Half life in Sprague-Dawley rat at 10 mg/kg, po. It counts as ADME, organism-based. The conditions noted are these: in vivo. In a few lines:
as §2

As usually defined, the IC50 is the concentration needed to halve the response being measured. As usually defined, the half-life is the time in which the quantity being followed falls by half. Read a high half-life as slow loss. As usually defined, the inhibition in vivo is the percentage by which the read-out fell short of the control. By Cmax is commonly meant the highest concentration seen after dosing. As a reminder, the AUC(0-t) is the area under the concentration-time curve up to a stated or last time point. A high value points to more exposure. One may read the AUC(0-inf) as total exposure, with the tail of the curve extrapolated. Higher therefore signals more exposure. As a reminder, the Tmax is the time from dosing to the highest level.

`Cc1nc(-c2cc3cc(CNS(C)(=O)=O)cc([N+](=O)[O-])c3[nH]2)sc1C(=O)O`: in [1], the IC50 was determined as 3.6 nM. The molecule also showed a half-life in series [2] of 14.6 h. The inhibition in vivo at 10 mg/kg in [3] is 0%. The molecule further came in with a concentration at 1 h in [4] of 17 ng/mL.

`Cc1nc(-c2cc3cc(Oc4ccccc4)ccc3[nH]2)sc1C(=O)O`: the IC50 in series [1] was found to be 233 nM. Further, in series [2], the half-life amounted to 1.94 h.

As to `COc1ccc2cc(-c3nc(C)c(C(=O)O)s3)[nH]c2c1`, the IC50 in [1] was 2200 nM.

Take `Oc1ncnc2[nH]ncc12` [ALLOPURINOL]: the concentration for half-maximal inhibition (IC50) in series [1] was determined as 3740 nM.

For the molecule `Cc1nc(-c2cc3cc(N4CCCCC4)cc(C#N)c3[nH]2)sc1C(=O)O`, the IC50 in series [1] was determined as 6.9 nM. Besides, the half-life in [2] came out at 2.51 h. Further, in series [5], the peak level (Cmax) was 740 ng/mL.

Turning to `Cc1nc(-c2cc3cc(NCc4ccccc4)cc(C#N)c3[nH]2)sc1C(=O)O`, the IC50 in [1] turned out to be 9.3 nM. The same molecule had a half-life in series [2] of 1.5 h.

As to `Cc1nc(-c2cc3cc(Oc4ccccc4)cc(Br)c3[nH]2)sc1C(=O)O`, the IC50 in series [1] was 17 nM. For the same molecule, in series [2], the half-life came out at 1.52 h.

For the molecule `Cc1nc(-c2cc3cc(OC4CCCC4)cc(C#N)c3[nH]2)sc1C(=O)O`, the IC50 in series [1] came out at 5.7 nM. Further, the half-life in [2] came out at 2.07 h. The molecule further came in with an inhibition in vivo at 10 mg/kg in [3] of 2.3%. This molecule also had a Cmax in series [5] of 720 ng/mL.

Take `Cc1nc(-c2cc3cc(OCc4ccccc4)ccc3[nH]2)sc1C(=O)O`: in [1], the IC50 was 522 nM.

On to `Cc1nc(-c2cc3cc(N)cc(C#N)c3[nH]2)sc1C(=O)O`, for which, in series [1], the IC50 stood at 31.8 nM.

In the case of `N#Cc1cc(-c2n[nH]c(-c3ccncc3)n2)ccn1` [TOPIROXOSTAT], in series [1], the IC50 was 5.3 nM.

For `Cc1nc(-c2cc3cc(OC(C)C)cc(C#N)c3[nH]2)sc1C(=O)O`, the IC50 in series [1] stood at 6.1 nM. In addition, the half-life in series [2] was found to be 2.17 h. At 10 mg/kg the inhibition in vivo in [3] was 19%. For the same molecule, the highest level in series [5] (Cmax) was 3750 ng/mL.

For `Cc1nc(-c2cc3cc(OCC(C)C)ccc3[nH]2)sc1C(=O)O`, the IC50 in series [1] amounted to 209 nM. Moreover, the half-life in [2] was found to be 1.61 h.

Regarding `Cc1nc(-c2cc3cc(Oc4ccccc4)cc(C#N)c3[nH]2)sc1C(=O)O`, the IC50 in series [1] amounted to 8.9 nM. Further, in [2], the half-life stood at 3.67 h.

For `COc1ccc2[nH]c(-c3nc(C)c(C(=O)O)s3)cc2c1`, in [1], the IC50 was determined as 792 nM.

For the molecule `Cc1nc(-c2cc3cc(NC4CCCC4)cc(C#N)c3[nH]2)sc1C(=O)O`, the IC50 in series [1] was found to be 9.4 nM. Moreover, the half-life in series [2] was determined as 2.96 h. The same molecule came in with a Cmax in series [5] of 300 ng/mL.

As for `Cc1nc(-c2cc3cc(Oc4ccccc4)cc(Cl)c3[nH]2)sc1C(=O)O`, the IC50 in series [1] came to 14.3 nM. Moreover, the half-life in series [2] came out at 4.69 h.

`Cc1nc(-c2cc3cc(OC(C)C)cc([N+](=O)[O-])c3[nH]2)sc1C(=O)O`: the IC50 in [1] was determined as 5.1 nM. The half-life is 4.13 h in [2] and 3.45 h in [9]. Moreover, 10 mg/kg produced 43% inhibition in vivo in series [3]. In series [5], this molecule yielded a Cmax of 4940 ng/mL. In series [6], this molecule returned an AUC(0-t) of 8230 ng·h/mL. Moreover, the AUC(0-inf) in [7] stood at 13100 ng·h/mL. Also, the Tmax in series [8] came out at 0.42 h.

With `Cc1nc(-c2cc3ccc(OCC(C)C)cc3[nH]2)sc1C(=O)O`, the IC50 in [1] worked out at 481 nM.

Turning to `Cc1nc(-c2ccc(OCC(C)C)c(C#N)c2)sc1C(=O)O` [FEBUXOSTAT], in [1], the IC50 came out at 3.1 nM. In addition, the inhibition in vivo at 10 mg/kg in series [3] amounted to 60%.

As for `COc1cc([N+](=O)[O-])c2[nH]c(-c3nc(C)c(C(=O)O)s3)cc2c1`, the IC50 in [1] amounted to 7 nM. Moreover, in series [2], the half-life is 0.402 h. For the same molecule, 10 mg/kg produced 4% inhibition in vivo in series [3]. For the same molecule, the concentration at 1 h in series [4] was 100 ng/mL.

As to `Cc1nc(-c2cc3cc(Oc4ccccc4)cc([N+](=O)[O-])c3[nH]2)sc1C(=O)O`, the IC50 in series [1] was determined as 15.9 nM. In series [2], this molecule yielded a half-life of 4.03 h. This molecule also displayed an inhibition in vivo at 10 mg/kg in series [3] of 7.1%. Besides, the highest level in series [5] (Cmax) was 3200 ng/mL.
